According to ChEMBL document CHEMBL1144441, “Identification of a novel cardenolide (2''-oxovoruscharin) from Calotropis procera and the hemisynthesis of novel derivatives displaying potent in vitro antitumor activities and high in vivo tolerance: structure-activity relationship analyses” (J Med Chem, 2005):

How the values were obtained:
[1] = In vitro cytotoxic activity against human […] cancer cell lines after 3 days of culture; assay type: functional
Outline: (§1)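 MTT overall-growth panel across 57 human cancer lines. Cells were plated for 24 h at 10 000–40 000 cells/mL, depending on cell type. Drugs were given at nine concentrations, 10^-9 to 10^-5 M in semilog steps, for 3 days. Absorbance was read at 570 nm with a 630 nm reference, in sextuplicate. Surviving cells are expressed as % of untreated control (100%).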

A-427 = experiment: In vitro cytotoxic activity against human A427 cancer cell lines after 3 days of culture; assay type: functional; outline: as §1
LoVo = experiment: In vitro cytotoxic activity against human LoVo cancer cell lines after 3 days of culture; assay type: functional; outline: as §1
T98G = experiment: In vitro cytotoxic activity against human T98G cancer cell lines after 3 days of culture; assay type: functional
Outline: (§2)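 Human cancer cell lines, seeded 10 000–40 000 cells/mL and plated for 24 h, then exposed 72 h to nine drug concentrations from 10^-9 to 10^-5 M in semilog steps. Overall growth read by MTT reduction to formazan, absorbance at 570 nm (reference 630 nm). Sextuplicate wells; IC50 is the concentration reducing overall growth by 50% versus untreated control.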

BT-20 = experiment: In vitro cytotoxic activity against human BT-20 cancer cell lines after 3 days of culture; assay type: functional; outline: as §1
[2] = In vitro cytotoxic activity against human SW948 cancer cell lines after 3 days of culture; assay type: functional; outline: as §2
Malme-3M = experiment: In vitro cytotoxic activity against human MALME-3M cancer cell lines after 3 days of culture; assay type: functional; outline: as §1
LNCaP = experiment: In vitro cytotoxic activity against human LNCaP cancer cell lines after 3 days of culture; assay type: functional; outline: as §1
HT-29 = experiment: In vitro cytotoxic activity against human HT-29 cancer cell lines after 3 days of culture; assay type: functional; outline: as §1
[3] = In vitro cytotoxic activity against human G361 cancer cell lines after 3 days of culture; assay type: functional; outline: as §1
[4] = In vitro cytotoxic activity against human SK-LMS-1 cancer cell lines after 3 days of culture; assay type: functional; outline: as §1
Hs-578T = experiment: In vitro cytotoxic activity against human Hs 578.T cancer cell lines after 3 days of culture; assay type: functional; outline: as §1
MIA PaCa-2 = experiment: In vitro cytotoxic activity against human MiaPaca-2 cancer cell lines after 3 days of culture; assay type: functional; outline: as §1
[5] = In vitro cytotoxic activity against human SCC-9 cancer cell lines after 3 days of culture; assay type: functional; outline: as §1
U373 MG = experiment: In vitro cytotoxic activity against human U-373MG cancer cell lines after 3 days of culture; assay type: functional, U-373MG ATCC; outline: as §2
HCT-15 = experiment: In vitro cytotoxic activity against human HCT-15 cancer cell lines after 3 days of culture; assay type: functional; outline: as §1
[6] = In vitro cytotoxic activity against human Capan-2 cancer cell lines after 3 days of culture; assay type: functional; outline: as §1
FaDu = experiment: In vitro cytotoxic activity against human FaDu cancer cell lines after 3 days of culture; assay type: functional; outline: as §1
[7] = In vitro cytotoxic activity against human Detroit 562 cancer cell lines after 3 days of culture; assay type: functional; outline: as §1
HT-1080 = experiment: In vitro cytotoxic activity against human HT1080 cancer cell lines after 3 days of culture; assay type: functional; outline: as §1
[8] = In vitro cytotoxic activity against human 769-P cancer cell lines after 3 days of culture; assay type: functional; outline: as §1
[9] = In vitro cytotoxic activity against human Hs 766.T cancer cell lines after 3 days of culture; Activity expressed as log IC50; assay type: functional
Outline: (§3)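 Adherent human cancer cell lines seeded at 10 000 to 40 000 cells/mL (depending on cell type) and left 24 h before treatment. Nine concentrations, 10^-9 to 10^-5 M in semilog steps, for 72 h. Growth measured by MTT reduction to formazan, absorbance 570 nm (reference 630 nm). Sextuplicate wells. IC50 is the concentration giving 50% lower overall growth than control.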

U-87 MG = experiment: In vitro cytotoxic activity against human U87MG cancer cell lines after 3 days of culture; assay type: functional, U-87MG ATCC; outline: as §2
786-0 = experiment: In vitro cytotoxic activity against human 786-O cancer cell lines after 3 days of culture; assay type: functional; outline: as §1
BXPC-3 = experiment: In vitro cytotoxic activity against human BxPC-3 cancer cell lines after 3 days of culture; assay type: functional; outline: as §1
[10] = In vitro cytotoxic activity against human SK-UT-1B cancer cell lines after 3 days of culture; assay type: functional; outline: as §2
A498 = experiment: In vitro cytotoxic activity against human A-498 cancer cell lines after 3 days of culture; assay type: functional; outline: as §1
SK-MEL-28 = experiment: In vitro cytotoxic activity against human SKMEL-28 cancer cell lines after 3 days of culture; assay type: functional; outline: as §2
DU-145 = experiment: In vitro cytotoxic activity against human DU145 cancer cell lines after 3 days of culture; assay type: functional; outline: as §1
[11] = In vitro cytotoxic activity against human Hs 683 cancer cell lines after 3 days of culture; Activity expressed as log IC50; assay type: functional; outline: as §3
[12] = In vitro cytotoxic activity against human HT144 cancer cell lines after 3 days of culture; assay type: functional; outline: as §1
[13] = In vitro cytotoxic activity against human Su.86.86 cancer cell lines after 3 days of culture; assay type: functional; outline: as §2
ACHN = experiment: In vitro cytotoxic activity against human ACHN cancer cell lines after 3 days of culture; assay type: functional; outline: as §1
[14] = In vitro cytotoxic activity against human AL-12T cancer cell lines after 3 days of culture; assay type: functional; outline: as §1
WiDr = experiment: In vitro cytotoxic activity against human WiDr cancer cell lines after 3 days of culture; assay type: functional; outline: as §2
ZR-75-1 = experiment: In vitro cytotoxic activity against human ZR-75-1 cancer cell lines after 3 days of culture; assay type: functional; outline: as §2
[15] = In vitro cytotoxic activity against human SW1088 cancer cell lines after 3 days of culture; Activity expressed as log IC50; assay type: functional; outline: as §3
HT1197 = experiment: In vitro cytotoxic activity against human HT1197 cancer cell lines after 3 days of culture; assay type: functional; outline: as §1
PANC-1 = experiment: In vitro cytotoxic activity against human Panc-1 cancer cell lines after 3 days of culture; assay type: functional; outline: as §1
T-24 = experiment: In vitro cytotoxic activity against human T24 cancer cell lines after 3 days of culture; assay type: functional; outline: as §2
PC-3 = experiment: In vitro cytotoxic activity against human PC-3 cancer cell lines after 3 days of culture; assay type: functional; outline: as §1
T47D = experiment: In vitro cytotoxic activity against human T-47D cancer cell lines after 3 days of culture; assay type: functional; outline: as §2
[16] = In vitro cytotoxic activity against human C32 cancer cell lines after 3 days of culture; assay type: functional; outline: as §1
CFPAC-1 = experiment: In vitro cytotoxic activity against human CFPAC-1 cancer cell lines after 3 days of culture; Activity expressed as log IC50; assay type: functional; outline: as §3
DLD-1 = experiment: In vitro cytotoxic activity against human DLD-1 cancer cell lines after 3 days of culture; assay type: functional; outline: as §1
MDA-MB-231 = experiment: In vitro cytotoxic activity against human MDA-MB-231 cancer cell lines after 3 days of culture; assay type: functional; outline: as §1
CAKI-2 = experiment: In vitro cytotoxic activity against human CAKI-2 cancer cell lines after 3 days of culture; assay type: functional; outline: as §1
H4 = experiment: In vitro cytotoxic activity against human H4 cancer cell lines after 3 days of culture; Activity expressed as log IC50; assay type: functional; outline: as §3
[17] = In vitro cytotoxic activity against human Hs 729 cancer cell lines after 3 days of culture; assay type: functional; outline: as §1
A204 = experiment: In vitro cytotoxic activity against human A204 cancer cell lines after 3 days of culture; assay type: functional; outline: as §1
MES-SA = experiment: In vitro cytotoxic activity against human MES-SA cancer cell lines after 3 days of culture; assay type: functional; outline: as §1
[18] = In vitro cytotoxic activity against human MCF7HTB-22 cancer cell lines after 3 days of culture; assay type: functional; outline: as §1
[19] = In vitro cytotoxic activity against human Hs 174.T cancer cell lines after 3 days of culture; assay type: functional; outline: as §1
[20] = In vitro cytotoxic activity against human SW1783 cancer cell lines after 3 days of culture; Activity expressed as log IC50; assay type: functional; outline: as §3
A549 = experiment: In vitro cytotoxic activity against human A549 cancer cell lines after 3 days of culture; assay type: functional; outline: as §1

CCc1c2c(nc3ccc(O)cc13)-c1cc3c(c(=O)n1C2)COC(=O)[C@]3(O)CC [7-ETHYL-10-HYDROXYCAMPTOTHECIN]
Log IC50 [1]: -9
Log IC50 (A-427): -9
Log IC50 (LoVo): -6.4
Log IC50 (T98G): -7.3
Log IC50 (BT-20): -6.5
Log IC50 [2]: -7.7
Log IC50 (Malme-3M): -5.2
Log IC50 (LNCaP): -5.5
Log IC50 (HT-29): -7.5
Log IC50 [3]: -5.6
Log IC50 [4]: -6.4
Log IC50 (Hs-578T): -6.3
Log IC50 (MIA PaCa-2): -6.6
Log IC50 [5]: -6.1
Log IC50 (U373 MG): -9
Log IC50 (HCT-15): -7.1
Log IC50 [6]: -6.3
Log IC50 (FaDu): -8.9
Log IC50 [7]: -8
Log IC50 (HT-1080): -7.3
Log IC50 [8]: -7.9
Log IC50 [9]: -5.6
Log IC50 (U-87 MG): -8.1
Log IC50 (786-0): -8.3
Log IC50 (BXPC-3): -7.1
Log IC50 [10]: -9
Log IC50 (A498): -6.9
Log IC50 (SK-MEL-28): -7.3
Log IC50 (DU-145): -9
Log IC50 [11]: -7
Log IC50 [12]: -7.6
Log IC50 [13]: -6.5
Log IC50 (ACHN): -8.3
Log IC50 [14]: -6.1
Log IC50 (WiDr): -6.6
Log IC50 (ZR-75-1): -7.4
Log IC50 [15]: -5.4
Log IC50 (HT1197): -5
Log IC50 (PANC-1): -5.1
Log IC50 (T-24): -8.2
Log IC50 (PC-3): -6.7
Log IC50 (T47D): -7.3
Log IC50 [16]: -8.7
Log IC50 (CFPAC-1): -8.3
Log IC50 (DLD-1): -6.8
Log IC50 (MDA-MB-231): -5.3
Log IC50 (CAKI-2): -5.3
Log IC50 (H4): -6.5
Log IC50 [17]: -7.3
Log IC50 (A204): -7.7
Log IC50 (MES-SA): -7.1
Log IC50 [18]: -7.5
Log IC50 [19]: -6.9
Log IC50 [20]: -7.3
Log IC50 (A549): -7.4
